Most compounds without a hit are left out; they make up all but 2.5% or so of the library.
SENP7 inh: SENP7 protease inhibition. Q9BQF6. recombinant SENP7, Z-RLRGG-aminoluciferin luminescence, 40 min. inhibition, % at 5 µM. AID 434973. 330,000 compounds, 1.5% hits;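 active means inhibition above about 50% at the single test dose, limit read from the data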
Target sequence (Q9BQF6 706-1050 limits assumed): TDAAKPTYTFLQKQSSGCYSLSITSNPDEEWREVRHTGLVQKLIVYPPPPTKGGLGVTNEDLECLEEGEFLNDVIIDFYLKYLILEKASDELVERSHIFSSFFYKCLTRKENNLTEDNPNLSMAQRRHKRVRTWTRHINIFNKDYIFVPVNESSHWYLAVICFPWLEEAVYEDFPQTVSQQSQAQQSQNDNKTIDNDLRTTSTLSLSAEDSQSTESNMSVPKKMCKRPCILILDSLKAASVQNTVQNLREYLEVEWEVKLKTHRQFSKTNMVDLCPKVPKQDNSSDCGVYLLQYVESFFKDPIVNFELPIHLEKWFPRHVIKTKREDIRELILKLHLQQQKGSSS
SENP8 block-1: SENP8 protease inhibition | purified SENP8, Z-RLRGG-aminoluciferin cleavage, luminescence | Q96LD8 | 330,000 compounds, 1.2% hits | inhibition, % at 10 µM; in the data active means inhibition above about 50%
SENP8 block-2: inhibitors of human SENP8 protease. Q96LD8. recombinant SENP8, Nedd8 substrate fluorescence. inhibition, % at 20 µM. 360,000 compounds, 0.64% hits. AID 602440; in the data active means inhibition mostly above about 40%, no sharp cut-off; inactive means mostly below about 27%
SENP6 block: inhibitors of human SENP6 protease. Q9GZR1. Recombinant SENP6 catalytic domain, aminoluciferin luminescence. inhibition, % at 10 µM. 330,000 compounds, 1.8% hits. AID 2599;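 active means inhibition above about 50% at the single tested dose, limit read from the data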
SENP1 FRET inh: SENP1 (human) catalytic domain inhibition | Q9P0U3 | recombinant SENP1 catalytic domain, CyPet-SUMO1-YPet FRET cleavage | inhibition, % at 10 µM | 360,000 compounds, 0.21% hits | AID 624204;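 active means inhibition at least 30% at 10 µM, raw YFP signal under a set limit, fluorescence ratio 0.5 to 1.5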
Target sequence (Q9P0U3 419-644 limits assumed): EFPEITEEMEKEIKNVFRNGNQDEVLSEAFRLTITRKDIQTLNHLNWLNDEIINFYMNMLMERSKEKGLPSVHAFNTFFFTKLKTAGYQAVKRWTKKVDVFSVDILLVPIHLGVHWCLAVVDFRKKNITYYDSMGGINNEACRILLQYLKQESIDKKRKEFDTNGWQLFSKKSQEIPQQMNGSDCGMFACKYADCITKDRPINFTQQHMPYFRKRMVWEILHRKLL
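Test system: hSENP1 catalytic domain, recombinant; Amount: 20 pM final SENP1 enzyme; Medium: Tris pH 8 buffer plus EDTA, NaCl, BME, BSA, NP40, catalase; Schedule: 50 min enzyme reaction, room temperature, light-protected; Technique: FRET fluorescence in CFP and YFP emission channels; Controls: no-enzyme wells low, DMSO-plus-enzyme wells high control.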
SENP8 confirm: human SENP8 inhibition, confirmed | shares compounds with SENP7 inh | Recombinant SENP8, Z-RLRGG-aminoluciferin luminescence, 60 min | inhibition, % at 12.5 µM | 6,200 compounds, 40% hits | AID 488912;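 active means mean inhibition across replicates above about 50%, limit read from the data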
SENP6 conf: human SENP6 inhibition, confirmed; inhibition, % at 12.5 µM; recombinant SENP6, Z-RLRGG-aminoluciferin luminescence; shares compounds with SENP7 inh; 6,200 compounds, 58% hits; AID 488915
SENP7 confirm: confirmation of human SENP7 protease inhibitors; shares compounds with SENP7 inh; recombinant SENP7, Z-RLRGG-aminoluciferin luminescence, 40 min; inhibition, % at 12.5 µM; 6,200 compounds, 69% hits; AID 488917
Casp3 select: caspase-3 inhibition (SENP selectivity assay). inhibition, % at 12.5 µM. shares compounds with SENP7 inh. 6,200 compounds, 60% hits. purified caspase-3, Z-DEVD-aminoluciferin luminescence, 60 min;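 active means mean inhibition above about 50%, limit read from the data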
Luc interf: interferes with luciferase luminescence in SENP counter-screen; shares compounds with SENP7 inh; Pre-incubated SENP8/Z-RLRGG-aminoluciferin, luciferase luminescence interference; inhibition, % at 12.5 µM; 6,200 compounds, 39% hits; AID 488919;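 active means mean inhibition above about 50% when retested at one dose, limit read from the data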
A number is an active result; . = inactive; / = not tested or not shown.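 How the source made its calls, unless noted: active means mean inhibition above about 50% in the one-dose retest (limit read from the data); inactive means the rest.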

SMILES	SENP7 inh	SENP8 block-1	SENP8 block-2	SENP6 block	SENP1 FRET inh	SENP8 confirm	SENP6 conf	SENP7 confirm	Casp3 select	Luc interf
Cc1cccc(/C(N)=N/OC(=O)c2ccco2)c1	91	84	.	92	.	91	92	101	94	86
COc1ccc(NC(=S)NC(NC(=O)c2cccc3ccccc23)C(Cl)(Cl)Cl)c([N+](=O)[O-])c1 (stereo not given)	.	.	.	.	.	/	/	/	/	/
O=C(c1cc(-c2ccc(Cl)cc2Cl)on1)N1CCN(C(=O)c2ccco2)CC1	.	.	.	.	.	/	/	/	/	/
CCOc1ccc2nc(NC(=O)CSc3cn[nH]n3)sc2c1	.	.	.	67	.	.	.	50	.	.
Cc1cc(C(=O)COC(=O)c2ccccc2O)c(C)n1CC1CCCO1 (stereo not given)	97	95	.	97	.	98	99	102	88	56
O=C(NNC(=O)c1ccccc1[N+](=O)[O-])c1cnccn1	82	.	.	.	.	.	.	.	.	.
COc1ccc(NC(=O)CN(c2cc(C)cc(C)c2)S(=O)(=O)c2c(C)n[nH]c2C)cc1	.	.	.	.	.	/	/	/	/	/
CCOC(=O)c1c(N)n(CCOC(=O)c2cccs2)c2nc3ccccc3nc12	.	.	.	84	.	.	.	.	.	.
COc1ccc(S(=O)(=O)N2CCC(C(=O)Oc3cccc(C)c3)CC2)cc1OC	.	.	.	.	.	/	/	/	/	/
O=C(Nc1ccc2c(c1)CCC2)Nc1ccc(F)cc1F	70	.	.	.	.	.	.	.	.	.
O=C(COc1ccc2c(c1)OCO2)Nc1nccs1	95.1	89.6	.	95.7	.	94.7	94.9	101.6	97.2	93.3
O=C(NCc1ccc(Cl)nc1)c1ccc2nc([C@@H]3O[C@H](CO)[C@H](O)[C@H](O)[C@H]3O)[nH]c2c1	/	/	.	/	.	/	/	/	/	/
CCCNC(=O)CCn1c(=S)oc2ccccc21	.	.	.	58	.	.	.	.	.	.
O=C(NCc1ccco1)c1ccccc1-c1nc(-c2ccc(F)cc2)no1	.	.	.	.	.	/	/	/	/	/
O=C(COC(=O)C1=COCCO1)NC1CCCCC1	.	.	.	.	.	/	/	/	/	/
CC(=O)CSc1nc2cc3c(cc2cc1C#N)OCCO3	97.1	95.1	.	91.4	.	83.5	87.0	58.1	86.0	.
CCn1c(C)cc(C(=O)COC(=O)CNC(=O)c2ccco2)c1C	/	/	.	/	.	/	/	/	/	/
O=C(O)c1ccc(-c2nc(-c3ccc(Cl)c(Cl)c3)cs2)cc1	78.6	73.8	.	85.5	.	89.7	92.3	93.7	72.1	68.3
CCNc1nc(ON=C(C)C)nc(N(C)C)n1	.	.	.	.	.	/	/	/	/	/
CCC1(C)C(Nc2c(C)cccc2C)=NC(=S)N1c1ccc(NC(C)=O)cc1 (stereo not given)	.	.	.	.	.	/	/	/	/	/
CCn1c2ccc(F)cc2c2nnc(NN)nc21	.	.	.	.	.	/	/	/	/	/
COCCCOc1cc(NCc2ccccc2)c2ncn(C(C)C)c2c1	.	.	.	.	.	/	/	/	/	/
O=C(NC(Cc1c[nH]c2ccccc12)C(=O)O)OCC1c2ccccc2-c2ccccc21 (stereo not given)	/	/	.	/	.	/	/	/	/	/
N=c1oc2ccccc2cc1C(=O)Nc1cccc(F)c1	92.1	55.8	.	65.7	.	.	.	.	62.4	.
CC(C)(C)c1ccc(C(=O)NC(=S)Nn2cnnc2)cc1	.	.	.	.	.	/	/	/	/	/
SMILES	SENP7 inh	SENP8 block-1	SENP8 block-2	SENP6 block	SENP1 FRET inh	SENP8 confirm	SENP6 conf	SENP7 confirm	Casp3 select	Luc interf
Cc1nn(CC#N)c(=O)n1-c1ccc(Cl)cc1	.	.	.	.	.	/	/	/	/	/
Cn1c(=NC(=O)c2ccccc2[N+](=O)[O-])sc2cccc(F)c21	77	.	.	.	.	.	.	.	.	.
O=C(CCNC(=O)c1ccccc1Cl)Nc1ccc(S(=O)(=O)N2CCOCC2)cc1	/	/	.	/	.	/	/	/	/	/
CCC1=NN(C(=O)c2ccc(Cl)cc2)C(O)(c2ccc(C)cc2)C1 (stereo not given)	.	.	.	.	.	/	/	/	/	/
Cc1ccc(CCC(=O)Nc2nccs2)o1	92.3	.	.	.	.	.	.	.	.	.
Cc1ccc(Cn2c(=N)n(CC(=O)c3ccccc3)c3ccccc32)cc1	.	.	.	.	.	/	/	/	/	/
O=C(COC(=O)c1ccccc1)c1ccc(Br)cc1	.	83	.	86	.	.	64	87	63	.
O=C(Nc1nccs1)c1ccc2c(=O)n3c(nc2c1)CCCCC3	.	.	.	.	.	/	/	/	/	/
O=C1/C(=C/c2ccco2)CCC1C1CCCC1 (stereo not given)	73	77	.	92	.	.	77	95	57	.
COc1ccc(S(=O)(=O)N2CCN(c3ncccn3)CC2)cc1[N+](=O)[O-]	.	.	.	.	.	/	/	/	/	/
COc1ccc(C(=O)CNc2ccccc2Br)cc1	.	.	.	58.0	.	.	63.9	61.4	.	.
Cc1cc(C)cc(NC(=O)N2CCc3ccccc3C2)c1	.	.	.	55	.	.	.	69	50	51
Cc1noc(/C=C/c2nn(C)cc2Cl)c1[N+](=O)[O-]	.	.	.	.	.	/	/	/	/	/
CC(=O)N1/C(=C/c2ccc(N(C)C)cc2)C(=O)c2ccccc21	/	/	.	/	.	/	/	/	/	/
CC(=Nc1cccc(C)c1)c1sc2ccccc2c1O	.	.	.	63	.	73	74	88	.	.
c1csc(-c2cn3ccc4ccccc4c3n2)c1	86	80	.	89	.	.	90	99	82	84
Cc1ccc(C)c(OCC(=O)Nc2ccncc2)c1	.	.	.	.	.	/	/	/	/	/
Cc1ccccc1NC(=O)Nc1ccc2c(c1)CCC2	84	.	.	70	.	.	.	.	.	.
CCOC(=O)c1c(C)oc2ccc(NS(=O)(=O)c3cccs3)cc12	77.2	.	.	.	.	.	.	.	.	.
Cc1cc(C)c2nc(NC(=O)[C@@H](NC(=O)c3cccc(S(=O)(=O)N4CCOCC4)c3)C(C)C)sc2c1	.	.	.	.	.	/	/	/	/	/

Screening results (PubChem)
